In paper PMC4174307 (Nature, 2014):

Key:
P2Y12R (WT) [1] = target: T1, P2Y12R (WT) (Homo sapiens, UniProt Q9H244, D294N); assay: saturation radioligand binding, membranes
Method in brief: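 Receptor construct carrying the D294N mutation, with BRIL fused into ICL3, expressed in Sf9 cells. Membranes were prepared by homogenization, a 1,000g spin, then a 20,000g 60 min pellet. Saturation binding used [3H]2MeSADP (3.5 Ci mmol−1, 0.4–46 nM), 5 μg membrane protein, in Tris-HCl with 10 mM MgCl2. Nonspecific binding was defined with 10 μM P2Y12R antagonist. Filtration was followed by scintillation counting. Kd from independent experiments in duplicate.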

P2Y12R (WT) [2] = target: T2, P2Y12R (WT) (Homo sapiens, UniProt Q9H244); assay: [3H]2MeSADP displacement, membranes; format: binding
T2 sequence (Q9H244 whole entry): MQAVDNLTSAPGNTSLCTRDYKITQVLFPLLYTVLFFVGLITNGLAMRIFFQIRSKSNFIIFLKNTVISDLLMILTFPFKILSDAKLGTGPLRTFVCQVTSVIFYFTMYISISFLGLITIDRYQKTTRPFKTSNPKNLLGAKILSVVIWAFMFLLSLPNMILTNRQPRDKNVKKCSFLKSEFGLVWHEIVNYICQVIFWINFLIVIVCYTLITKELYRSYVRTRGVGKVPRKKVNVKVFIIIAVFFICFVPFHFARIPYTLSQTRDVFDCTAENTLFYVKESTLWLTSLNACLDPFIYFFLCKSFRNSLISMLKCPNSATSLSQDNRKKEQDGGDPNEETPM

P2Y12R (WT) [3] = target: P2Y12R (WT) (Homo sapiens, UniProt Q9H244, N159A); assay: saturation radioligand binding, membranes
Chain of P2Y12R (WT) (Homo sapiens, UniProt Q9H244, N159A) (Q9H244 whole entry N159A): as the sequence (Q9H244 whole entry) above, with N159A counted along it
Method in brief: (§1)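 Human P2Y12R (wild type or single alanine mutants) in pcDNA3.0, transiently transfected into COS7 cells and harvested 48 h later. Membranes: 1,000g spin, then 20,000g pellet for 60 min, stored at −80 °C. [3H]2MeSADP (3.5 Ci mmol−1, 0.4–46 nM) was incubated with 5 μg membrane protein in Tris-HCl with 10 mM MgCl2. Nonspecific binding was defined with 10 μM P2Y12R antagonist. Bound ligand was separated by filtration, washed with cold buffer and counted by scintillation. Kd is mean ± s.e.m., 3–6 independent experiments in duplicate.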

P2Y12R (WT) [4] = target: T2, P2Y12R (WT); assay: saturation radioligand binding, membranes
Method in brief: as §1

P2Y12R (WT) [5] = target: T1, P2Y12R (WT); assay: [3H]2MeSADP displacement, membranes; format: binding
P2Y12R (WT) [6] = target: P2Y12R (WT) (Homo sapiens, UniProt Q9H244, S156A); assay: saturation radioligand binding, membranes
Chain of P2Y12R (WT) (Homo sapiens, UniProt Q9H244, S156A) (Q9H244 whole entry S156A): as the sequence (Q9H244 whole entry) above, with S156A counted along it
Method in brief: as §1

T1 sequence (Q9H244 whole entry D294N, the tested form may be a part): as the sequence (Q9H244 whole entry) above, with D294N counted along it

| SMILES | Kd (P2Y12R (WT) [1]) [µM] | Ki (P2Y12R (WT) [2]) [µM] | Kd (P2Y12R (WT) [3]) [µM] | Kd (P2Y12R (WT) [4]) [µM] | Ki (P2Y12R (WT) [5]) [µM] | Kd (P2Y12R (WT) [6]) [µM] |
| --- | --- | --- | --- | --- | --- | --- |
| CSc1nc(N)c2ncn([C@@H]3O[C@H](COP(=O)(O)OP(=O)(O)O)[C@@H](O)[C@H]3O)c2n1 [2MeSADP, 2-methylthio-adenosine 5′-diphosphate] | 0.0336 ± 0.0102 | 0.12 ± 0.0073 | 0.00639 ± 0.00094 | 0.00425 ± 0.00087 | 0.0808 ± 0.0168 | 0.00566 ± 0.00072 |
| Nc1c(S(=O)(=O)O)cc(Nc2ccc(Nc3ccccc3)c(S(=O)(=O)O)c2)c2c1C(=O)c1ccccc1C2=O [PSB-0739] | – | 0.275 ± 0.058 | – | – | 0.0728 ± 0.0167 | – |
| CCCSc1nc(N[C@@H]2C[C@H]2c2ccc(F)c(F)c2)c2nnn([C@@H]3C[C@H](OCCO)[C@@H](O)[C@H]3O)c2n1 [Ticagrelor] | – | 0.454 ± 0.11 | – | – | 0.424 ± 0.193 | – |

The remaining compounds from weak to strong by Ki (P2Y12R (WT) [2]), led by results:

| Kd (P2Y12R (WT) [1]) [µM] | Ki (P2Y12R (WT) [2]) [µM] | Kd (P2Y12R (WT) [3]) [µM] | Kd (P2Y12R (WT) [4]) [µM] | Ki (P2Y12R (WT) [5]) [µM] | Kd (P2Y12R (WT) [6]) [µM] | SMILES |
| --- | --- | --- | --- | --- | --- | --- |
| – | 0.332 ± 0.035 | – | – | 0.169 ± 0.081 | – | Nc1ncnc2c1ncn2[C@@H]1O[C@H](COP(=O)(O)OP(=O)(O)O)[C@@H](O)[C@H]1O [ADP] |
| – | 0.119 ± 0.0198 | – | – | 0.0824 ± 0.0285 | – | CSc1nc(N)c2ncn([C@@H]3O[C@H](COP(=O)(O)OP(=O)(O)OP(=O)(O)O)[C@@H](O)[C@H]3O)c2n1 [2MeSATP] |
| – | 0.0315 ± 0.0119 | – | – | – | – | CCOC(=O)c1cc(C#N)c(N2CCC(C(=O)NS(=O)(=O)Cc3ccccc3)CC2)nc1C [AZD1283, Ethyl 6-(4-((benzylsulphonyl)carbamoyl)piperidin-1-yl)-5-cyano-2-methylnicotinate] |
